# Measured values from ChEMBL document CHEMBL4732055, “Discovery of fast-acting dual-stage antimalarial agents by profiling pyridylvinylquinoline chemical space via copper catalyzed azide-alkyne cycloadditions” (Eur J Med Chem, 2021).
# Calls of active or inactive are those of the source. The rule behind the calls is not given here.
# Experiments:
# [1] = tested on: Plasmodium falciparum; test: Antiplasmodial activity against chloroquine-resistant Plasmodium falciparum Dd2 infected in erythrocytes assessed as reduction in parasite growth after 72 hrs by SYBR green I staining based fluorescence assay; assay type: functional, organism-based; conditions: Dd2, Erythrocyte
# Method in brief: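 Asexual P. falciparum cultures at 1% parasitemia and 1% hematocrit, given serial dilutions in DMSO (0.1% maximum), were incubated 72 h at 37 °C in 5% CO2. Plates were frozen, thawed and lysed with Tris/saponin/EDTA/Triton X-100 buffer containing SYBR Green I, then kept 1 h dark at room temperature. Fluorescence was read at 485 excitation/530 emission. EC50 came from non-linear dose-response curves.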
# [2] = tested on: Plasmodium falciparum; test: Parasiticidal activity against chloroquine-resistant Plasmodium falciparum Dd2 infected in erythrocytes assessed as reduction in parasitemia at 6.6 nM incubated for 6 to 12 hrs followed by compound washout and then incubated for 96 hrs by Giemsa staining based microscopic analysis; assay type: functional, organism-based; conditions: time 6-12 hrs
# [3] = tested on: Hemozoin; test: Inhibition of beta-hematin formation at 12.5 to 200 uM after 16 hrs by inverted microscopic analysis; conditions: dose 12.5-200 µM
# [4] = tested on: Plasmodium falciparum; test: Antiplasmodial activity against chloroquine-sensitive Plasmodium falciparum 3D7 infected in erythrocytes assessed as reduction in parasite growth after 72 hrs by SYBR green I staining based fluorescence assay; assay type: functional, organism-based; conditions: 3D7, Erythrocyte
# Method in brief: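 Compound dilutions in DMSO (max 0.1% DMSO) added to P. falciparum culture at 1% parasitemia, 1% hematocrit; 72 h at 37 °C, 5% CO2. Plates frozen, thawed, lysed with buffer containing saponin, Triton X-100, EDTA and SYBR Green I; 1 h dark at room temperature; fluorescence ex 485/em 530. EC50 from non-linear dose-response curves.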
# [5] = tested on: HepG2; test: Cytotoxicity against human HepG2 cells assessed as reduction in cell viability after 48 hrs by MTS assay; assay type: cell-based; conditions: HepG2, 48 h
# Method in brief: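 HepG2 cells seeded at 2250 per well, grown 24 h at 37 °C, 5% CO2. Serial compound dilutions starting at 25 μM added for a further 48 h. MTS reagent added for 3 h at 37 °C; viability read as absorbance at 490 nm.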
# [6] = Stability in mouse liver microsomes assessed as parent compound remaining at 1 uM after 15 mins in presence of NADPH regenerating system by LC/MS analysis; assay type: ADME, Microsome; conditions: read-out: Stabilty
# Method in brief: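 Compound at 1 μM final (from 25 μM DMSO stock) with 0.5 mg/mL mouse liver microsomes, NADPH-regenerating system (1.3 mM NADP, 3.3 mM glucose 6-phosphate, 3.3 mM MgCl2, 0.4 U/mL G6PDH) in 0.1 M potassium phosphate pH 7.4, 37 °C with shaking. Aliquots quenched in cold acetonitrile, centrifuged, quantified by LC/MS as percent parent remaining relative to T = 0; CLint and t1/2 reported.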
# [7] = tested on: Plasmodium falciparum; test: Antiplasmodial activity against synchronized chloroquine-resistant Plasmodium falciparum Dd2 assessed as prevention of parasite cell cycle progression at 5 times of EC50 treated with compound at 6 to 30 hrs post invasion and measured after 12 hrs by Giemsa staining-based microscopic analysis; assay type: functional, organism-based
# Method in brief: (§1)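 Samples taken at 12 h intervals were made into Giemsa-stained thin smears and scored by microscopy for intraerythrocytic stage and development, against untreated control cultures.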
# [8] = tested on: Plasmodium falciparum; test: Antiplasmodial activity against synchronized chloroquine-resistant Plasmodium falciparum Dd2 assessed as effect on schizont maturation and reinvasion of merozoite at 5 times of EC50 treated with compound at 42 hrs post invasion and measured after 12 hrs by Giemsa staining-based microscopic analysis; assay type: functional, organism-based; method in brief: as §1
# [9] = tested on: Plasmodium falciparum; test: Antiplasmodial activity against synchronized chloroquine-resistant Plasmodium falciparum Dd2 assessed as morphological changes at 5 times of EC50 treated with compound at 6 hrs post invasion and measured after 12 hrs by Giemsa staining-based microscopic analysis; assay type: functional, organism-based; method in brief: as §1
# [10] = tested on: Plasmodium falciparum; test: Antiplasmodial activity against synchronized chloroquine-resistant Plasmodium falciparum Dd2 assessed as reduction in DNA content at 5 times of EC50 treated with compound at 6 to 30 hrs post invasion measured after 12 hrs by YOYO-1 staining-based flow cytometric analysis; assay type: functional, organism-based
# [11] = tested on: Plasmodium falciparum; test: Antiplasmodial activity against synchronized chloroquine-resistant Plasmodium falciparum Dd2 assessed as reduction in DNA content at 5 times of EC50 treated with compound at 42 hrs post invasion measured after 12 hrs by YOYO-1 staining-based flow cytometric analysis; assay type: functional, organism-based
# [12] = tested on: Plasmodium falciparum; test: Antiplasmodial activity against synchronized chloroquine-resistant Plasmodium falciparum Dd2 assessed as appearance of large vacuoles at 5 times of EC50 treated with compound at 6 to 42 hrs post invasion and measured after 12 hrs by Giemsa staining-based microscopic analysis; assay type: functional, organism-based; method in brief: as §1
# [13] = tested on: Plasmodium falciparum; test: Parasiticidal activity against chloroquine-resistant Plasmodium falciparum Dd2 infected in erythrocytes assessed as reduction in parasitemia at 5 times of EC50 incubated for 6 to 12 hrs followed by compound washout and then incubated for 96 hrs by Giemsa staining based microscopic analysis; assay type: functional, organism-based; conditions: time 6-12 hrs
# [14] = tested on: Plasmodium falciparum; test: Antiplasmodial activity against early stage (II/III) gametocytes of Plasmodium falciparum 3D7 harboring luc7 incubated for 72 hrs by ONE-Glo luciferase assay; assay type: functional, organism-based; conditions: 3D7, 72 h
# Method in brief: (§2)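 Gametocytes of the 3D7 luc7 line were induced by nutrient starvation and cleared of asexual parasites with heparin-treated medium. Stage II-III or IV-V gametocytes were Percoll-purified, and 50,000 per well were exposed 72 h to a 19-point gradient (0.038 nM to 10 μM). Read-out was ONE-Glo luciferase after 5 min with reagent. EC50 came from four-parameter variable-slope nonlinear regression.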
# [15] = tested on: Plasmodium falciparum; test: Antiplasmodial activity against late stage (IV/V) gametocytes of Plasmodium falciparum 3D7 harboring luc7 incubated for 72 hrs by ONE-Glo luciferase assay; assay type: functional, organism-based; conditions: 3D7, 72 h; method in brief: as §2
# [16] = tested on: Hemozoin; test: Inhibition of beta-hematin formation after 16 hrs by inverted microscopic analysis
# [17] = tested on: Plasmodium falciparum; test: Antimalarial activity against Plasmodium falciparum RKL9 gametocytes incubated for 48 hrs by Giemsa staining based assay; assay type: functional, organism-based; conditions: RKL9, 48 h
# [18] = tested on: Plasmodium falciparum; test: Parasiticidal activity against chloroquine-resistant Plasmodium falciparum Dd2 infected in erythrocytes assessed as reduction in parasitemia at 50 nM incubated for 24 to 48 hrs followed by compound washout and then incubated for 96 hrs by Giemsa staining based microscopic analysis; assay type: functional, organism-based; conditions: time 24-48 hrs
Structure (SMILES),EC50 [1] [nM],EC50 [4] [nM],EC50 [5] [nM],further results
CN1CCN(Cc2cn(-c3cc(/C=C/c4ccncc4)nc4ccc(Cl)cc34)nn2)CC1,> 10000,,,
O=C1C(O)=C([C@H]2CC[C@H](c3ccc(Cl)cc3)CC2)C(=O)c2ccccc21,,,,Activity [2]: Active
CCN(CC)Cc1cn(CCNc2cc(/C=C/c3ccncc3)nc3ccc(Cl)cc23)nn1,1320,,,
CCN(CC)Cc1cn(-c2cc(/C=C/c3ccncc3)nc3ccc(Cl)cc23)nn1,1320,,,
CCN(CC)CCCC(C)Nc1ccnc2cc(Cl)ccc12 (stereo unspecified),,,,inhibition [3]: Active
CN1CCN(Cc2cn(CCCCNc3cc(/C=C/c4ccncc4)nc4ccc(Cl)cc34)nn2)CC1,160,160,15800,"remaining at 0.25 h, 1 µM [6]: < 50%"
Clc1ccc2nc(/C=C/c3ccncc3)cc(NCCCCn3cc(CN4CCOCC4)nn3)c2c1,170,230,> 25000,"remaining at 0.25 h, 1 µM [6]: < 50%"
O=C1S/C(=C\c2ccccc2)C(=O)N1Cc1cn(CCNc2cc(/C=C/c3ccncc3)nc3ccc(Cl)cc23)nn1,240,440,5730,"remaining at 0.25 h, 1 µM [6]: < 50%"
OCCN1CCN(Cc2cn(CCNc3cc(/C=C/c4ccncc4)nc4ccc(Cl)cc34)nn2)CC1,4270,,,
Clc1ccc2nc(/C=C/c3ccncc3)cc(NCCCCn3cc(CN4CCCCC4)nn3)c2c1,40,70,5490,"remaining at 0.25 h, 1 µM [6]: < 50%; Activity [7]: Active; Activity [8]: inactive; Activity [9]: inactive; Activity [10]: Active; Activity [11]: inactive; Activity [12]: Active; Activity [13]: Active; EC50 [14]: 950 nM; EC50 [15]: 890 nM; inhibition [16]: Dose-dependent effect"
O=C1c2ccccc2C(=O)N1Cc1cn(CCNc2cc(/C=C/c3ccncc3)nc3ccc(Cl)cc23)nn1,1070,,,
O=C(Cn1cc(COc2ccc(Br)cc2)nn1)NCCNc1ccnc2cc(Cl)ccc12,,,,IC50 [17]: 8500 nM
Clc1ccc2nc(/C=C/c3ccncc3)cc(-n3cc(CN4CCCC4)nn3)c2c1,1650,,,
C[C@H]1[C@@H](O)O[C@@H]2O[C@@]3(C)CC[C@H]4[C@H](C)CC[C@@H]1[C@@]24OO3,,,,Activity [18]: Active
CN1CCN(Cc2cn(CCNc3cc(/C=C/c4ccncc4)nc4ccc(Cl)cc34)nn2)CC1,> 10000,,,
O=C1c2ccccc2C(=O)N1Cc1cn(CCCCNc2cc(/C=C/c3ccncc3)nc3ccc(Cl)cc23)nn1,1000,,,
O=C1S/C(=C\c2ccccc2)C(=O)N1Cc1cn(CCCCNc2cc(/C=C/c3ccncc3)nc3ccc(Cl)cc23)nn1,600,330,> 25000,
Clc1ccc2nc(/C=C/c3ccncc3)cc(NCCn3cc(Cn4cccn4)nn3)c2c1,1180,,,
Clc1ccc2nc(/C=C/c3ccncc3)cc(NCCn3cc(CN4CCOCC4)nn3)c2c1,1850,,,
Clc1ccc2nc(/C=C/c3ccncc3)cc(NCCCCn3cc(CN4CCCC4)nn3)c2c1,690,520,> 25000,
Clc1ccc2nc(/C=C/c3ccncc3)cc(-n3cc(CN4CCOCC4)nn3)c2c1,> 10000,,,
O=C1c2ccccc2C(=O)N1Cc1cn(-c2cc(/C=C/c3ccncc3)nc3ccc(Cl)cc23)nn1,8790,,,
OCCN1CCN(Cc2cn(-c3cc(/C=C/c4ccncc4)nc4ccc(Cl)cc34)nn2)CC1,1660,,,
Clc1ccc2nc(/C=C/c3ccncc3)cc(-n3cc(CN4CCCCC4)nn3)c2c1,1240,,,
Clc1ccc2nc(/C=C/c3ccncc3)cc(NCCCCn3cc(Cn4cccn4)nn3)c2c1,350,280,21200,"remaining at 0.25 h, 1 µM [6]: < 50%"
Clc1ccc2nc(/C=C/c3ccncc3)cc(NCCn3cc(CN4CCCCC4)nn3)c2c1,550,470,13500,
Clc1ccc2nc(/C=C/c3ccncc3)cc(NCCn3cc(CN4CCCC4)nn3)c2c1,2960,,,
OCCN1CCN(Cc2cn(CCCCNc3cc(/C=C/c4ccncc4)nc4ccc(Cl)cc34)nn2)CC1,670,640,> 25000,
